According to ChEMBL document CHEMBL4024713, “Novel aryl piperazines for alleviation of 'andropause' associated prostatic disorders and depression” (Eur J Med Chem, 2017):
Activity calls are given as the source filed them. The rule behind the calls is not given here.

What was measured:
[1] = Half life in Sprague-Dawley rat serum at 10 mg/kg, iv administered as single dose by LC-MS/MS analysis; assay type: ADME, organism-based
In short: (§1)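 Male Sprague Dawley rats (250 ± 25 g), fasted overnight (12-16 h), n = 3 per time point; single 10 mg/kg dose orally by feeding needle, or iv from DMSO solution. Serum, prostate and hypothalamus collected up to 48 h post oral dose; hypothalamus from three rats pooled. LC-MS/MS (MRM, phenacetin internal standard), linear 5-400 ng/mL; noncompartmental and compartmental analysis.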

Rattus norvegicus [2] = assay: Anti-androgenic activity in citral-induced prostatic hyperplasia Sprague-Dawley rat model assessed as prostate weight at 10 mg/kg, po administered once daily coadministered with citral for 21 days measured 24 hrs last post dose (reference value: 100%); assay type: functional
In short: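 Adult male Sprague-Dawley rats (250-280 g, n = 5), citral 100 mg/kg orally once daily for 28 days. From day 8, compound or flutamide at 10 mg/kg orally once daily for the remaining 21 days. Prostate weight is expressed relative to the citral group (100%). Prostates fixed in 10% formalin; 5 μ sections stained with H&E, examined by light microscopy.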

[3] = Cmax in Sprague-Dawley rat serum at 10 mg/kg, po administered as single dose by LC-MS/MS analysis; assay type: ADME, organism-based; set-up: dose 10 mg/kg, route oral; in short: as §1
Serum = assay: Volume of distribution at steady state in Sprague-Dawley rat serum at 10 mg/kg, po administered as single dose by LC-MS/MS analysis; assay type: ADME, organism-based; settings: in vivo; in short: as §1
[4] = Clearance in Sprague-Dawley rat serum at 10 mg/kg, iv administered as single dose by LC-MS/MS analysis; assay type: ADME, organism-based; in short: as §1
LNCaP = assay: Cytotoxicity against human LNCAP cells after 24 hrs by MTT assay; assay type: functional, cell-based
[5] = Ratio of drug level in prostate to serum in Sprague-Dawley rat at 10 mg/kg, po administered as single dose by LC-MS/MS analysis; assay type: ADME, organism-based; in short: as §1
Rattus norvegicus [6] = assay: Toxicity in citral-induced prostatic hyperplasia Sprague-Dawley rat model assessed as effect on epididymis weight at 10 mg/kg, po administered once daily coadministered with citral for 21 days measured 24 hrs last post dose; assay type: organism-based; settings: in vivo
[7] = Tmax in Sprague-Dawley rat prostate at 10 mg/kg, po administered as single dose by LC-MS/MS analysis; assay type: ADME, organism-based, Prostate gland; in short: as §1
Mus musculus [8] = assay: Anti-depressant like activity in Swiss albino mouse assessed as reduction in immobility time at 20 mg/kg, po measured for 5 mins by tail suspension test; assay type: functional, organism-based
In short: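 Male Swiss albino mice dosed orally in 1% gum acacia; imipramine as standard. Each mouse suspended by the tail with tape to a horizontal bar 60 cm above the table. Immobility (no limb or body movement other than respiration) recorded for 5 min after 1 min acclimatization; N = 5.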

[9] = Half life in Sprague-Dawley rat serum at 10 mg/kg, po administered as single dose by LC-MS/MS analysis; assay type: ADME, organism-based; in short: as §1
[10] = Oral bioavailability in Sprague-Dawley rat serum at 10 mg/kg administered as single dose by LC-MS/MS analysis; assay type: ADME, organism-based; in short: as §1
[11] = Clearance in Sprague-Dawley rat prostate at 10 mg/kg, po administered as single dose by LC-MS/MS analysis; assay type: ADME, organism-based, Prostate gland; settings: in vivo; in short: as §1
[12] = Volume of distribution at steady state in Sprague-Dawley rat prostate at 10 mg/kg, po administered as single dose by LC-MS/MS analysis; assay type: ADME, organism-based, Prostate gland; settings: in vivo; in short: as §1
DU-145 = assay: Cytotoxicity against human DU145 cells after 24 hrs by MTT assay; assay type: functional, cell-based; settings: DU-145, 24 h
[13] = Cmax in Sprague-Dawley rat serum at 10 mg/kg, iv administered as single dose by LC-MS/MS analysis; assay type: ADME, organism-based; set-up: dose 10 mg/kg, route intravenous; in short: as §1
[14] = AUClast in Sprague-Dawley rat prostate at 10 mg/kg, po administered as single dose by LC-MS/MS analysis; assay type: ADME, organism-based, Prostate gland; settings: in vivo; in short: as §1
[15] = Cmax in Sprague-Dawley rat prostate at 10 mg/kg, po administered as single dose by LC-MS/MS analysis; assay type: ADME, organism-based, Prostate gland; set-up: dose 10 mg/kg, route oral; in short: as §1
[16] = Volume of distribution at steady state in Sprague-Dawley rat serum at 10 mg/kg, iv administered as single dose by LC-MS/MS analysis; assay type: ADME, organism-based; settings: read-out: Vdss; in short: as §1
[17] = target: T1, Androgen receptor (Homo sapiens) (UniProt P10275); assay: Antagonist activity at AR (unknown origin) expressed in African green monkey COS7 cells at 7.5 uM after 24 hrs by dual luciferase reporter gene assay; assay type: cell-based
T1 sequence (whole entry): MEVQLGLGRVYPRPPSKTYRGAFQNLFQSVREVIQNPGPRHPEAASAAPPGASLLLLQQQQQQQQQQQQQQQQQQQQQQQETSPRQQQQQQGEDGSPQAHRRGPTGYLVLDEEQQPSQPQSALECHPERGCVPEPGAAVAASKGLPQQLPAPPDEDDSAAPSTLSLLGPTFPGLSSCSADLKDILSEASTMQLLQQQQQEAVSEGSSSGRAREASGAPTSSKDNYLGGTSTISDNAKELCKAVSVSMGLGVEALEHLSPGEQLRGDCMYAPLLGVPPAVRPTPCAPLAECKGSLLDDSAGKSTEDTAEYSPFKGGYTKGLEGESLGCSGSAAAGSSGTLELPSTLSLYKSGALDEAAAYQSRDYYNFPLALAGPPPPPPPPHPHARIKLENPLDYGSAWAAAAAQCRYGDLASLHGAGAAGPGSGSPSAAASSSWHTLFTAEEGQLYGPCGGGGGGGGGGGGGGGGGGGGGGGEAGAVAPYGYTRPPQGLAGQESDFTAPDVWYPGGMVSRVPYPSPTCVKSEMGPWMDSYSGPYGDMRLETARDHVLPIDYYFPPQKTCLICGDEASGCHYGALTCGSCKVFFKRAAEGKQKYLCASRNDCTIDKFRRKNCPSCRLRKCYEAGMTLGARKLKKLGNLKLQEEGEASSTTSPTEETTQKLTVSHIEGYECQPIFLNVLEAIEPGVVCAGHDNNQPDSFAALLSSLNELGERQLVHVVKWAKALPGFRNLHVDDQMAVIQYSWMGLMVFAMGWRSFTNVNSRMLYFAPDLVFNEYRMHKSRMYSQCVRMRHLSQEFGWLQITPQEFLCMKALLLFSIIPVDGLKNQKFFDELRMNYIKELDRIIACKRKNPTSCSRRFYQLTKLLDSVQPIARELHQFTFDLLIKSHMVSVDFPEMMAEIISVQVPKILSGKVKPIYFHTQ
In short: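 Cos7 cells (AR-negative) transiently transfected for 8 h with pARE-E1B-LUC reporter plus pCR3.1.AR expression vector. Then in complete medium, treated with compound at 7.5 μM for 24 h; bicalutamide 3 μM as positive control. Luciferase normalized to pRL-SV40 internal control, expressed as RLU relative to control = 100%.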

Mus musculus [18] = assay: Toxicity in Swiss albino mouse assessed as latency time to fall at 20 mg/kg, po measured at 1 hr interval for 4 hrs by rotarod test; assay type: organism-based; settings: in vivo
In short: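 Mice trained on the rotarod (5 to 10 rpm), 2 min trials, 3 per day for two days. On day 3, tested before oral dosing and at 1, 2, 3 and 4 h after, recording latency to fall.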

[19] = Clearance in Sprague-Dawley rat serum at 10 mg/kg, po administered as single dose by LC-MS/MS analysis; assay type: ADME, organism-based; in short: as §1

half-life [1]: 5.2 h
Cmax [3]: 329 ng/mL
Vdss (Serum): 23.7 L/kg
clearance [4]: 68.3 mL/min/kg
Kp [5]: 11.8
Tmax [7]: 4 h
half-life [9]: 5.4 h
bioavailability [10]: 35.4%
CL [11]: 0.3 g/h/kg
Vdss [12]: 3.6 g/kg
Cmax [13]: 520 ng/mL
AUClast [14]: 10.7 µg·h/g
Cmax [15]: 572 ng/g
Vd [16]: 28.3 L/kg
Activity [17]: Active
CL/F [19]: 65 mL/min/kg
Compound: c1ccc(N2CCN(CCCN3CCN(c4ccccn4)CC3)CC2)nc1
Activity (Rattus norvegicus [2]): 53.8%
EC50 (LNCaP): 15.6 µM
Activity (Rattus norvegicus [6]): Non-Toxic
Activity (Mus musculus [8]): Active
EC50 (DU-145): > 80 µM
Time (Mus musculus [18]): 120 s
